ChEMBL document CHEMBL1122650, “Synthesis and central nervous system properties of 2-[(alkoxycarbonyl)amino]-4(5)-phenyl-2-imidazolines” (J Med Chem, 1984)
pIC50: −log10 of the molar value. Calls of active or inactive are those of the source. The calls are words filed in the database; no cut-off is given here.

Experiments:
[1] = HPLC capacity factor (k'); type: ADME
Mus musculus [2] = organism: Mus musculus; experiment: Mouse behavior activity was determined;D= Depressant; type: functional, organism-based
Procedure, shortened: (§1)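 Male Simonsen (ICR) fBR mice, 18-24 g, groups of three, given 3, 10, 30, 100, 300 or 1000 mg/kg ip as aqueous solution and observed for behavioral profile; deaths followed up to 7 days.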

Mus musculus [3] = organism: Mus musculus; experiment: Righting ability was determined in mice before rapid rolling (unaroused); type: functional
Procedure, shortened: (§2)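 Male Simonsen (ICR) fBR mice, 18-24 g, groups of ten, dosed with aqueous compound. Righting ability checked before (unaroused) and after (aroused) rapid rolling in the hand; ED50 by Litchfield-Wilcoxon method.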

Mus musculus [4] = organism: Mus musculus; experiment: Evaluated for antagonism of reserpine induced hypothermia; type: functional
Procedure, shortened: (§3)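 Male HLa (ICR) BR mice, 18-24 g, in groups of eight; reserpine 5 mg/kg ip given 2 h before oral test compound as aqueous solution. Rectal temperature taken hourly; 1-4-h hypothermia assessed by analysis of variance.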

[5] = Lethal dose in mouse, in groups of ten; type: toxicity, organism-based; conditions: in vivo
Mus musculus [6] = organism: Mus musculus; experiment: Evaluated for antagonism of reserpine induced hypothermia;I= Inactive; type: functional, organism-based; procedure, shortened: as §3
Mus musculus [7] = organism: Mus musculus; experiment: Mouse behavior activity was determined; Dwk=Depressant Weak; type: functional, organism-based; procedure, shortened: as §1
Mus musculus [8] = organism: Mus musculus; experiment: Compound was evaluated for maximal electroshock antagonism (MES) against mice; type: functional
Procedure, shortened: (§4)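 Male HLa (ICR) BR mice, groups of eight to ten, dosed ip (aqueous solution) 15 min before transcorneal electroshock (50 mA, 0.2 s). End point: abolition of tonic hind-limb extension; quantal ED50 by Litchfield-Wilcoxon.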

Mus musculus [9] = organism: Mus musculus; experiment: Compound was evaluated for maximal electroshock antagonism (MES) against mice; Inactive; type: functional, organism-based; procedure, shortened: as §4
Mus musculus [10] = organism: Mus musculus; experiment: Inhibition of radioactive NE [3H]norepinephrine uptake into mouse heart; type: functional
Procedure, shortened: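 Mice dosed ip (aqueous solution) before iv [3H]NE; hearts removed 3 h after label, washed, weighed, dissolved in Protosol and counted as dpm per mg tissue. Dose-response from linear regression.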

Mus musculus [11] = experiment: Reserpine hypothermia antagonism in mouse administered perorally with 5 mg/kg of reserpine 2 hour prior to test compound administration; type: functional; conditions: route oral
Mus musculus [12] = organism: Mus musculus; experiment: Righting ability was determined in mice […] rapid rolling (aroused); type: functional; procedure, shortened: as §2
Rattus norvegicus [13] = organism: Rattus norvegicus; experiment: Inhibition of the 5-HT [14C]5-HT uptake by rat brain slices In vitro; type: functional
Procedure, shortened: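 Rat cerebral cortex slices, 5 mg tissue per mL Krebs-Henseleit buffer, incubated at 37 °C with [3H]NE or [14C]5-HT; blanks at 4 °C, undosed controls. Stopped after 20 min by filtration; slice radioactivity counted; IC50 from linear regression of uptake inhibition.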

Rattus norvegicus [14] = organism: Rattus norvegicus; experiment: Inhibition of the NE [3H]Norepinephrine uptake by rat brain slices In vitro; type: functional
Mus musculus [15] = organism: Mus musculus; experiment: Righting ability was determined in mice after rapid rolling (aroused); type: functional; procedure, shortened: as §2
Mus musculus [16] = experiment: Evaluated in vivo for reserpine hypothermia after oral administration in mouse. Minimum active dose was reported; Inactive; type: functional, organism-based; procedure, shortened: as §3

With `COC(=O)NC1=NC(c2ccccc2-c2ccccc2)CN1` (stereo not given) the “Log k'” value [1] was 1.06, the Mouse behavior activity (Mus musculus [2]) was “Depressant” and the Loss of righting reflex (Mus musculus [3]) was 70 mg/kg. For the same compound, the HYPO (Mus musculus [4]) was over 20 mg/kg and the LD50 [5] was 200 mg/kg.

In the case of `COC(=O)NC1=NC(c2cc(C)ccc2C)CN1` (stereo not given), the “Log k'” value [1] was 0.58, the HYPO (Mus musculus [6]) was “inactive” and the Mouse behavior activity (Mus musculus [7]) was “Depressant - weak”. It also gave an ED50 (Mus musculus [8]) of about 100 mg/kg and an LD50 [5] of 700 mg/kg.

In the case of `CN1CC(c2c(Cl)cccc2Cl)N=C1N` (stereo not given), the ED50 (Mus musculus [9]) was “inactive”.

In the case of `CCOC(=O)NC1=NC(c2ccccc2Cl)CN1C` (stereo not given), the “Log k'” value [1] was 0.82, the ED50 (Mus musculus [10]) was 34 mg/kg and the Mouse behavior activity (Mus musculus [2]) was “Depressant”. For the same compound, the ED50 (Mus musculus [8]) was 28 mg/kg, the Reserpine hypothermia (Mus musculus [11]) was 0.15 mg/kg and the Loss of righting reflex (Mus musculus [12]) was 64 mg/kg. It also gave a Loss of righting reflex (Mus musculus [3]) of 30 mg/kg, a pIC50 (Rattus norvegicus [13]) of 3.82 and a pIC50 (Rattus norvegicus [14]) of 4.52. It also gave an HYPO (Mus musculus [4]) of under 0.5 mg/kg and an LD50 [5] of 200 mg/kg.

For `COC(=O)NC1=NC(c2c(Cl)cccc2Cl)CN1` (stereo not given), the “Log k'” value [1] was 0.3, the ED50 (Mus musculus [10]) was 14.2 mg/kg and the Mouse behavior activity (Mus musculus [7]) was “Depressant”. The ED50 (Mus musculus [9]) was “inactive”, the Reserpine hypothermia (Mus musculus [11]) was 0.15 mg/kg and the pIC50 (Rattus norvegicus [13]) was under 4.00. The pIC50 (Rattus norvegicus [14]) was under 4.00, the HYPO (Mus musculus [4]) was under 0.5 mg/kg and the LD50 [5] was 300 mg/kg.

With `CN1C(N)=NCC1c1cccc(Cl)c1` (stereo not given) the ED50 (Mus musculus [9]) was “inactive”.

For `COC(=O)NC1=NC(c2cccc(OC)c2)CN1` (stereo not given), the “Log k'” value [1] was -0.07, the HYPO (Mus musculus [6]) was “inactive” and the Mouse behavior activity (Mus musculus [2]) was “Depressant”. The ED50 (Mus musculus [9]) was “inactive”, the Loss of righting reflex (Mus musculus [15]) was 197 mg/kg and the Loss of righting reflex (Mus musculus [3]) was 182 mg/kg. For the same compound, the LD50 [5] was 700 mg/kg.

For `CCOC(=O)NC1=NC(c2cccc(C)c2C)CN1C` (stereo not given), the “Log k'” value [1] was 1.02, the HYPO (Mus musculus [6]) was “inactive” and the Mouse behavior activity (Mus musculus [2]) was “Depressant”. For the same compound, the ED50 (Mus musculus [8]) was 70 mg/kg, the Loss of righting reflex (Mus musculus [12]) was 66 mg/kg and the Loss of righting reflex (Mus musculus [3]) was 41 mg/kg. The LD50 [5] was 300 mg/kg.

For `COC(=O)NC1=NC(c2ccc(C(F)(F)F)cc2)CN1` (stereo not given), the “Log k'” value [1] was 0.56, the ED50 (Mus musculus [16]) was “inactive” and the Mouse behavior activity (Mus musculus [7]) was “Depressant - weak”. The ED50 (Mus musculus [9]) was “inactive”, the HYPO (Mus musculus [4]) was over 20 mg/kg and the LD50 [5] was 700 mg/kg.

For `COC(=O)NC1=NC(c2ccccc2F)CN1` (stereo not given), the Mouse behavior activity (Mus musculus [2]) was “Depressant”, the ED50 (Mus musculus [8]) was 54 mg/kg and the Loss of righting reflex (Mus musculus [15]) was 234 mg/kg. For the same compound, the Loss of righting reflex (Mus musculus [3]) was 210 mg/kg, the HYPO (Mus musculus [4]) was under 0.5 mg/kg and the LD50 [5] was 255 mg/kg.

In the case of `COC(=O)NC1=NC(c2cccc(OC)c2)CN1C` (stereo not given), the “Log k'” value [1] was 0.18, the Mouse behavior activity (Mus musculus [2]) was “Depressant” and the ED50 (Mus musculus [8]) was 128 mg/kg. It also gave a Loss of righting reflex (Mus musculus [12]) of 144 mg/kg, a Loss of righting reflex (Mus musculus [3]) of 100 mg/kg and an HYPO (Mus musculus [4]) of over 20 mg/kg. It also gave an LD50 [5] of 250 mg/kg.

With `COC(=O)NC1=NC(c2cccc(Cl)c2)CN1C` (stereo not given) the “Log k'” value [1] was 0.53, the Mouse behavior activity (Mus musculus [2]) was “Depressant” and the ED50 (Mus musculus [8]) was 100 mg/kg. The Loss of righting reflex (Mus musculus [3]) was 200 mg/kg and the LD50 [5] was 300 mg/kg.

With `COC(=O)NC1=NC(c2cc(OC)cc(OC)c2)CN1` (stereo not given) the “Log k'” value [1] was 0.1, the HYPO (Mus musculus [6]) was “inactive” and the Mouse behavior activity (Mus musculus [7]) was “Depressant - weak”. The ED50 (Mus musculus [9]) was “inactive” and the LD50 [5] was 300 mg/kg.

In the case of `CCN1CC(c2ccccc2)N=C1NC(=O)OC` (stereo not given), the “Log k'” value [1] was 0.39, the Mouse behavior activity (Mus musculus [2]) was “Depressant” and the ED50 (Mus musculus [8]) was 66 mg/kg. For the same compound, the Loss of righting reflex (Mus musculus [3]) was 84 mg/kg and the LD50 [5] was 117 mg/kg.

In the case of `CC(C)COC(=O)NC1=NC(c2ccccc2)CN1C` (stereo not given), the “Log k'” value [1] was 1.15, the Mouse behavior activity (Mus musculus [2]) was “Depressant” and the ED50 (Mus musculus [8]) was 70 mg/kg. The Loss of righting reflex (Mus musculus [12]) was 76 mg/kg, the Loss of righting reflex (Mus musculus [3]) was 41 mg/kg and the HYPO (Mus musculus [4]) was over 20 mg/kg. It also gave an LD50 [5] of 247 mg/kg.

For `COC(=O)NC1=NCC2c3ccccc3CCN12` (stereo not given), the Mouse behavior activity (Mus musculus [2]) was “Depressant” and the LD50 [5] was 200 mg/kg.

In the case of `COC(=O)NC1=NC(Cc2ccccc2)CN1` (stereo not given), the “Log k'” value [1] was 0.12.

For `COC(=O)NC1=NC(c2c(Cl)cccc2Cl)CN1C` (stereo not given), the HYPO (Mus musculus [4]) was under 0.5 mg/kg.

In the case of `COC(=O)NC1=NCC(c2c(Cl)cccc2Cl)N1C` (stereo not given), the “Log k'” value [1] was 0.54 and the ED50 (Mus musculus [8]) was 22 mg/kg.

For `CCOc1ccccc1C1CN=C(NC(=O)OC)N1` (stereo not given), the “Log k'” value [1] was 0.55, the HYPO (Mus musculus [6]) was “inactive” and the Mouse behavior activity (Mus musculus [2]) was “Depressant”. For the same compound, the ED50 (Mus musculus [9]) was “inactive”, the Loss of righting reflex (Mus musculus [15]) was 125 mg/kg and the Loss of righting reflex (Mus musculus [3]) was 155 mg/kg. For the same compound, the LD50 [5] was 700 mg/kg.
